# B1: Beta-secretase 1 (Homo sapiens), P56817 (protein)
# chain: MAQALPWLLLWMGAGVLPAHGTQHGIRLPLRSGLGGAPLGLRLPRETDEEPEEPGRRGSFVEMVDNLRGKSGQGYYVEMTVGSPPQTLNILVDTGSSNFAVGAAPHPFLHRYYQRQLSSTYRDLRKGVYVPYTQGKWEGELGTDLVSIPHGPNVTVRANIAAITESDKFFINGSNWEGILGLAYAEIARPDDSLEPFFDSLVKQTHVPNLFSLQLCGAGFPLNQSEVLASVGGSMIIGGIDHSLYTGSLWYTPIRREWYYEVIIVRVEINGQDLKMDCKEYNYDKSIVDSGTTNLRLPKKVFEAAVKSIKAASSTEKFPDGFWLGEQLVCWQAGTTPWNIFPVISLYLMGEVTNQSFRITILPQQYLRPVEDVATSQDDCYKFAISQSSTGTVMGAVIMEGFYVVFDRARKRIGFAVSACHVHDEFRTAAVEGPFVTLDMEDCGYNIPQTDESTLMTIAYVMAAICALFMLPLCLMVCQWRCLRCLRQQHDDFADDISLLK
# Substrate: CC[C@H](C)[C@H](N)C(=O)N[C@@H](CCCCN)C(=O)N[C@H](C(=O)N[C@@H](CCC(=O)O)C(=O)N[C@@H](CCC(=O)O)C(=O)N[C@H](C(=O)N[C@@H](CO)C(=O)N[C@@H](CCC(=O)O)C(=O)N[C@H](C(=O)N[C@@H](CC(N)=O)C(=O)N[C@@H](CC(C)C)C(=O)N[C@@H](CC(=O)O)C(=O)N[C@@H](C)C(=O)N[C@@H](CCC(=O)O)C(=O)N[C@@H](Cc1ccccc1)C(=O)N[C@@H](CCCNC(=N)N)C(=O)N[C@@H](Cc1cnc[nH]1)C(=O)N[C@@H](CC(=O)O)C(=O)N[C@@H](CO)C(=O)NCC(N)=O)C(C)C)[C@@H](C)CC)[C@@H](C)O
# Experiment: Activity of recombinant BACE assessed as substrate cleavage at 105 uM after 15 mins by HPLC analysis
# Outline: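 Kinetic run: rBACE1 (33 nM) added to eicosapeptide amide at final concentrations 0–105, 37 °C, 15 min. Aliquots analysed by HPLC, and initial rates taken from the decrease in substrate peak area. Km obtained from a plot of [S]/v versus [S]. Measurements done three times and averaged.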
protein,measurement,value
B1,Km,5.5 µM
same,kcat,1720 s⁻¹
